Source: article PMC4559355 (Journal of nuclear medicine : official publication, Society …, 2015)

Columns and labels:
Mouse serum stability = type: in vitro ADME; conditions: mouse serum 0.5 mL + radiotracer 12.5 µL (0.74 MBq), 37°C, 60 min, ethanol precipitation of serum proteins, HPLC
[1] = Stability in phosphate-buffered saline; type: physicochemical; conditions: formulated in phosphate-buffered saline
[2] = tested on: DX3puroβ6 tumor (αvβ6-positive); test: Biodistribution, DX3puroβ6 xenograft tumor; type: in vivo, mouse; conditions: ratio x:1; for DX3puroβ6/DX3puro tumor uptake ratio: paired DX3puroβ6–DX3puro mouse model
Method in brief: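 Female athymic nude mice received subcutaneous DX3puro and DX3puroβ6 cells (3 × 10^6 each) on opposite flanks. Radiotracer in phosphate-buffered saline was given at 1.1–2.0 MBq/animal by tail-vein injection under 2% isoflurane. Mice were killed under 4% isoflurane at 1, 2 and 4 h (n = 3/time point). Tissues were rinsed and γ-counted; values are decay-corrected %ID/g, and ratios are taken from these.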

DX3puroβ6 (αvβ6 +) cells = test: Cell binding and internalization, DX3puroβ6 cells; type: cell-based; conditions: in vitro, ratio x:1
Method in brief: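 Radiolabelled tracer was incubated with DX3puroβ6 (αvβ6+) and DX3puro (αvβ6−) cells for 60 min, n = 4 per cell line and condition. Bound and internalized activity are each expressed as a fraction of total radioactivity, with SD. Uptake and internalization ratios are DX3puroβ6 over DX3puro values.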

[3] = Biodistribution, nontumor organs; type: in vivo; conditions: female, athymic nude, mouse, iv, total radioactivity
BxPC-3 tumor = test: Radiotracer stability in BxPC-3 tumor; type: in vivo, mouse; conditions: tumor collected 1 h after injection, homogenized, ethanol precipitation, HPLC
Method in brief: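 BxPC-3 xenografts came from 3.5 × 10^6 cells injected subcutaneously in female athymic nude mice. Radiotracer was given intravenously. Tumor was excised 1 h later and homogenized. Proteins were precipitated with ethanol, and supernatant aliquots were analysed by HPLC for intact versus degraded radiotracer.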

[4] = HPLC analysis of urine metabolites; type: in vivo; conditions: mouse urine, ethanol precipitation
[5] = tested on: BxPC-3 tumor (αvβ6-positive); test: Biodistribution, BxPC-3 xenograft tumor; type: in vivo; conditions: BxPC-3 mouse model, ratio x:1
DX3puroβ6 tumor = test: Radiotracer stability in DX3puroβ6 tumor; type: in vivo, mouse; conditions: tumor collected 1 h after injection, homogenized, ethanol precipitation, HPLC
Method in brief: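 Female athymic nude mice carried paired subcutaneous DX3puroβ6 and DX3puro xenografts (3 × 10^6 cells each, opposite flanks). After intravenous radiotracer, the DX3puroβ6 tumor was harvested at 1 h and homogenized. Proteins were removed by ethanol precipitation, and the supernatant was analysed by HPLC for intact radiotracer.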

[6] = paired mouse model, throughout (1, 2 and 4 h)
[7] = gallbladder, stomach, intestine

Row | SMILES | Radiotracer remaining intact in mouse serum (Mouse serum stability) [%] | Stable in phosphate-buffered saline (time) [1] [h] | DX3puroβ6 tumor–to–DX3puro tumor ratio [2, 6] | DX3puroβ6 tumor–to–blood ratio [2, 6] | Internalization ratio for the DX3puroβ6–DX3puro cell pair (DX3puroβ6 (αvβ6 +) cells) | Uptake (binding) ratio for the DX3puroβ6–DX3puro cell pair (DX3puroβ6 (αvβ6 +) cells) | tissue uptake at 1 h [3, 7] [%ID/g] | Apparent breakdown of radioactivity extracted from BxPC-3 tumor (BxPC-3 tumor) | DX3puroβ6/DX3puro tumor uptake ratio ([2]; 1 h) | DX3puroβ6/DX3puro tumor uptake ratio ([2]; 4 h) | Minor new peak in urine HPLC (slightly longer retention time) [4] [%] | tissue uptake at 1 h ([3]; pancreas) [%ID/g] | tissue uptake at 4 h ([3]; pancreas) [%ID/g] | BxPC-3–to–blood ratio ([5]; 4 h) | BxPC-3–to–liver ratio ([5]; 4 h) | BxPC-3–to–pancreas ratio [5] | Apparent metabolic breakdown of radioactivity extracted from DX3puroβ6 tumor (DX3puroβ6 tumor)
1 | CC(C)C[C@H](NC(=O)[C@H](CC(=O)O)NC(=O)CNC(=O)[C@H](CCCNC(=N)N)NC(=O)[C@H](CC(C)C)NC(=O)[C@H](CC(N)=O)NC(=O)[C@@H]1CCCN1C(=O)[C@@H](NC(=O)[C@H](C)NC(=O)[C@H](CC(N)=O)NC(=O)c1ccc(F)cc1)C(C)C)C(=O)N[C@@H](CCC(N)=O)C(=O)N[C@H](C(=O)N[C@@H](CC(C)C)C(=O)N[C@@H](C)C(=O)N[C@@H](CCC(N)=O)C(=O)N[C@@H](CCCCN)C(=O)N[C@H](C(=O)N[C@@H](C)C(=O)N[C@@H](CCCNC(=N)N)C(=O)N[C@H](C(=O)NCCOCCOCCOCCOCCOCCOCCOCCOCCOCCOCCOCCOCCOCCOCCOCCOCCOCCOCCOCCOCCOCCOCCOCCOCCOCCOCCOCCOCCC(N)=O)[C@@H](C)O)C(C)C)C(C)C [compound 4, ^18F-FBA-A20FMDV2-PEG28] | 76 | ≥ 4 | greater than 2.5 | greater than 2 | 9.4 | 7.1 | < 15 |  |  |  |  |  |  |  |  |  | 
2 | CC(C)C[C@H](NC(=O)[C@H](CC(=O)O)NC(=O)CNC(=O)[C@H](CCCNC(=N)N)NC(=O)[C@H](CC(C)C)NC(=O)[C@H](CC(N)=O)NC(=O)[C@@H]1CCCN1C(=O)[C@@H](NC(=O)[C@H](C)NC(=O)[C@H](CC(N)=O)NC(=O)CCOCCOCCOCCOCCOCCOCCOCCOCCOCCOCCOCCOCCOCCOCCOCCOCCOCCOCCOCCOCCOCCOCCOCCOCCOCCOCCOCCOCCNC(=O)c1ccc(F)cc1)C(C)C)C(=O)N[C@@H](CCC(N)=O)C(=O)N[C@H](C(=O)N[C@@H](CC(C)C)C(=O)N[C@@H](C)C(=O)N[C@@H](CCC(N)=O)C(=O)N[C@@H](CCCCN)C(=O)N[C@H](C(=O)N[C@@H](C)C(=O)N[C@@H](CCCNC(=N)N)C(=O)N[C@H](C(=O)NCCOCCOCCOCCOCCOCCOCCOCCOCCOCCOCCOCCOCCOCCOCCOCCOCCOCCOCCOCCOCCOCCOCCOCCOCCOCCOCCOCCOCCC(N)=O)[C@@H](C)O)C(C)C)C(C)C [compound 5, ^18F-FBA-PEG28-A20FMDV2-PEG28] | 80 | ≥ 4 |  | greater than 4.5 | 41 | 20 | < 15 | less than 20% | 6.5 | 10.7 | 18 | 0.46 ± 0.07 | 0.25 ± 0.07 | greater than 20 | greater than 20 | ≥ 9 | less than 20%
